Values joined by “and” are separate entries in the source; they are usually repeats but may differ in a detail not shown here. Equal values may be shown once. Active and inactive are the calls of the source. The rule behind the calls is not given here.
Experiments:
[1] = organism: Cavia porcellus; experiment: Tested for relaxation of carbachol-contracted guinea pig taenia coli at 37 degree C; Significantly more potent than ATP; format: functional
[2] = organism: Oryctolagus cuniculus; experiment: Tested for relaxation of carbachol-contracted rabbit mesenteric artery at 37 degree C; Significantly more potent than 2MeSATP; format: functional
[3] = organism: Cavia porcellus; experiment: Tested for contraction of guinea pig vas deferens at 37 degree C; Significantly more potent than ATP; format: functional
[4] = organism: Oryctolagus cuniculus; experiment: Tested for contraction of rabbit saphenous artery produced by 1 uM alpha,beta-MeATP at 37 degree C; Not active; format: functional
[5] = organism: Cavia porcellus; experiment: Tested for contraction of guinea pig isolated urinary bladder detrusor muscle at 37 degree C; Significantly more potent than ATP; format: functional; details: Muscle tissue
[6] = organism: Oryctolagus cuniculus; experiment: Tested for relaxation of carbachol-contracted rabbit aorta at 37 degree C; Significantly more potent than 2MeSATP; format: functional
[7] = Agonism at turkey erythrocyte P2Y receptor.; format: functional, Meleagris gallopavo
Summary of the method: (§1)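 Turkey erythrocytes labeled 18–24 h at 37 °C with 2-[3H]myo-inositol in inositol-free DMEM; ghosts made by hypotonic lysis (5 mM Na phosphate pH 7.4, 5 mM MgCl2, 1 mM EGTA). PLC assay: ~175 μg protein ghosts, 1 μM GTPγS, Hepes pH 7.0 medium with 424 μM CaCl2, 2 mM EGTA; 5 min, 30 °C; total [3H]inositol phosphates by anion exchange; K0.5 averaged from 3–8 curves.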

[8] = organism: Cavia porcellus; experiment: Tested for contraction of guinea pig vas deferens at 37 degree C; More potent than or equal to ATP; format: functional
[9] = organism: Cavia porcellus; experiment: Tested for contraction of guinea pig isolated urinary bladder detrusor muscle at 37 degree C; Potency equal to ATP; format: functional; details: Muscle tissue
[10] = organism: Oryctolagus cuniculus; experiment: Tested for contraction of rabbit saphenous artery produced by 1 uM alpha,beta-MeATP at 37 degree C; format: functional
[11] = organism: Cavia porcellus; experiment: Tested for contraction of guinea pig vas deferens at 37 degree C; Not active; format: functional
[12] = organism: Oryctolagus cuniculus; experiment: Tested for relaxation of carbachol-contracted rabbit mesenteric artery at 37 degree C; More potent than or equal to 2MeSATP; format: functional
[13] = organism: Cavia porcellus; experiment: Tested for relaxation of carbachol-contracted guinea pig taenia coli at 37 degree C; More potent than or equal to ATP; format: functional
[14] = organism: Cavia porcellus; experiment: Tested for contraction of guinea pig isolated urinary bladder detrusor muscle at 37 degree C; Less potent than or equal to ATP; format: functional; details: Muscle tissue
[15] = organism: Cavia porcellus; experiment: Tested for relaxation of carbachol-contracted guinea pig taenia coli at 37 degree C; Significantly less potent than ATP; format: functional
[16] = system: Meleagris gallopavo; experiment: Tested for stimulation of production of inositol phosphate in turkey erythrocyte membrane; Not active; format: functional; summary of the method: as §1
[17] = organism: Oryctolagus cuniculus; experiment: Tested for relaxation of carbachol-contracted rabbit mesenteric artery at 37 degree C; Potency equal to 2MeSATP; format: functional
[18] = organism: Cavia porcellus; experiment: Tested for contraction of guinea pig isolated urinary bladder detrusor muscle at 37 degree C; Not active; format: functional; details: Muscle tissue
[19] = system: Meleagris gallopavo; experiment: Induction of inositol phosphate in turkey erythrocyte membranes at 100 uM; Inactive; format: functional, cell membranes; summary of the method: as §1
[20] = organism: Oryctolagus cuniculus; experiment: Tested for relaxation of carbachol-contracted rabbit aorta at 37 degree C; More potent or equal to 2MeSATP; format: functional
[21] = organism: Cavia porcellus; experiment: Tested for contraction of guinea pig vas deferens at 37 degree C; Less potent than or equal to ATP; format: functional
[22] = organism: Cavia porcellus; experiment: Tested for relaxation of carbachol-contracted guinea pig taenia coli at 37 degree C; Potency equal to ATP; format: functional
[23] = organism: Oryctolagus cuniculus; experiment: Tested for relaxation of carbachol-contracted rabbit mesenteric artery at 37 degree C; Less potent or equal to 2MeSATP; format: functional
[24] = organism: Cavia porcellus; experiment: Tested for contraction of guinea pig vas deferens at 37 degree C; Potency equal to ATP; format: functional
[25] = organism: Cavia porcellus; experiment: Tested for contraction of guinea pig isolated urinary bladder detrusor muscle at 37 degree C; More potent than or equal to ATP; format: functional; details: Muscle tissue
[26] = organism: Cavia porcellus; experiment: Tested for contraction of guinea pig isolated urinary bladder detrusor muscle by 1 uM alpha,beta-MeATP at 37 degree C; Not active; format: functional; details: Muscle tissue
[27] = organism: Oryctolagus cuniculus; experiment: Tested for relaxation of carbachol-contracted rabbit mesenteric artery at 37 degree C; Not active; format: functional
[28] = organism: Oryctolagus cuniculus; experiment: Tested for relaxation of carbachol-contracted rabbit mesenteric artery at 37 degree C; Significantly less potent than 2MeSATP; format: functional
[29] = system: Meleagris gallopavo; experiment: Stimulating production of inositol phosphate in turkey erythrocyte membranes at a concentration of 100 uM; Inactive; format: functional, cell membranes; summary of the method: as §1

**Q.** Which results are given for `Nc1nc(SCCc2ccccc2)nc2c1ncn2C1O[C@H](COP(=O)(O)OP(=O)(O)OP(=O)(O)O)[C@@H](O)[C@H]1O` (stereo partly specified)?
**A.** Relative activity [1]: 7.1; Relative activity [2]: 6.2; Relative activity [3]: Active; Relative activity [4]: inactive; Relative activity [5]: Active; Relative activity [6]: 6.5; K 0.5 [7]: 30 nM

**Q.** Which Relative activity [1] does the source give for `C=CCCCCSc1nc(N)c2ncn(C3O[C@H](COP(=O)(O)OP(=O)(O)O)[C@@H](O)[C@H]3O)c2n1` (stereo partly specified) here?
**A.** Its Relative activity is 8.1.

**Q.** What about the K 0.5 [7] of the same compound?
**A.** The K 0.5 was 4 nM.

**Q.** With `CCCCCCSc1nc(N)c2ncn(C3O[C@H](COP(=O)(O)OP(=O)(O)OP(=O)(O)O)[C@@H](O)[C@H]3O)c2n1` (stereo partly specified) as the compound, how does the Relative activity [1] read?
**A.** The Relative activity was 7.5.

**Q.** What about the Relative activity [2] of the same compound?
**A.** Its Relative activity is 6.7.

**Q.** What about the Relative activity [4] of the same compound?
**A.** Its Relative activity is “inactive”.

**Q.** What about the Relative activity [8] of the same compound?
**A.** The Relative activity was “Active”.

**Q.** What about the Relative activity [9] of the same compound?
**A.** Its Relative activity is “Active”.

**Q.** What about the Relative activity [6] of the same compound?
**A.** The Relative activity was 6.7.

**Q.** What about the “K 0.5” value [7] of the same compound?
**A.** Its value is 5 nM.

**Q.** For `C=CCCCCSc1nc(NC)c2ncn(C3O[C@H](COP(=O)(O)OP(=O)(O)OP(=O)(O)O)[C@@H](O)[C@H]3O)c2n1` (stereo partly specified), which Relative activity [10] is on record?
**A.** The Relative activity was 1.5%.

**Q.** And the Relative activity [11]?
**A.** The Relative activity was “inactive”.

**Q.** And the Relative activity [12]?
**A.** Its Relative activity is 5.6 and 6.

**Q.** What about the Relative activity [13] of the same compound?
**A.** The Relative activity was 7.2.

**Q.** And the “K 0.5” value [7]?
**A.** The value was 26 nM.

**Q.** And the Relative activity [14]?
**A.** The Relative activity was “Partially active”.

**Q.** Which “K 0.5” value [7] does the source give for `Nc1nc(SCCCCCCCS)nc2c1ncn2C1O[C@H](COP(=O)(O)OP(=O)(O)OP(=O)(O)O)[C@@H](O)[C@H]1O` (stereo partly specified) here?
**A.** Its value is 773 nM.

**Q.** Which Relative activity [15] does the source give for `Nc1ncnc2c1ncn2[C@@H]1O[C@H](CO)[C@@H](O)[C@H]1O` [ADENOSINE] here?
**A.** The Relative activity was 3.9.

**Q.** And the “K 0.5” value [16]?
**A.** Its value is “inactive”.

**Q.** What about the Relative activity [11] of the same compound?
**A.** Its Relative activity is “inactive”.

**Q.** And the Relative activity [4]?
**A.** Its Relative activity is “inactive”.

**Q.** What about the Relative activity [12] of the same compound?
**A.** Its Relative activity is 5.7.

**Q.** What about the Relative activity [17] of the same compound?
**A.** The Relative activity was 6.

**Q.** And the Relative activity [18]?
**A.** Its Relative activity is “inactive”.

**Q.** What does the source list for `Nc1nc(SCCc2ccc([N+](=O)[O-])cc2)nc2c1ncn2C1O[C@H](COP(=O)(O)OP(=O)(O)OP(=O)(O)O)[C@@H](O)[C@H]1O` (stereo partly specified)?
**A.** Relative activity [1]: 8; Relative activity [10]: 2.6%; Relative activity [2]: 7; Relative activity [3]: Active; Relative activity [6]: 6.2; K 0.5 [7]: 12 nM; Relative activity [14]: Partially active

**Q.** For `Nc1nc(SCCc2ccc([N+](=O)[O-])cc2)nc2c1ncn2C1O[C@H](CO)[C@@H](O)[C@H]1O` (stereo partly specified), which Activity [19] is on record?
**A.** The Activity was “inactive”.

**Q.** With `Nc1ncnc2c1ncn2[C@@H]1O[C@H](COP(=O)(O)OP(=O)(O)O)[C@@H](O)[C@H]1O` [ADENOSINE DIPHOSPHATE] as the compound, how does the Relative activity [20] read?
**A.** Its Relative activity is 5.2.

**Q.** And the Relative activity [21]?
**A.** The Relative activity was “Partially active”.

**Q.** And the Relative activity [4]?
**A.** Its Relative activity is “inactive”.

**Q.** And the Relative activity [22]?
**A.** Its Relative activity is “Active”.

**Q.** What about the Relative activity [23] of the same compound?
**A.** The Relative activity was 5.2.

**Q.** And the Relative activity [9]?
**A.** The Relative activity was “Active”.

**Q.** And the “K 0.5” value [7]?
**A.** The value was 8000 nM.

**Q.** With `C=CCCCCSc1nc(N)c2ncn(C3O[C@H](COP(=O)(O)OP(=O)(O)OP(=O)(O)O)[C@@H](O)[C@H]3O)c2n1` (stereo partly specified) as the compound, how does the Relative activity [1] read?
**A.** The Relative activity was 7.9.

**Q.** What about the Relative activity [2] of the same compound?
**A.** The Relative activity was 7.

**Q.** What about the Relative activity [24] of the same compound?
**A.** The Relative activity was “Active”.

**Q.** What about the Relative activity [4] of the same compound?
**A.** Its Relative activity is “inactive”.

**Q.** And the “K 0.5” value [7]?
**A.** Its value is 10 nM.

**Q.** And the Relative activity [25]?
**A.** Its Relative activity is “Active”.

**Q.** Which Relative activity [26] does the source give for `CNc1ncnc2c1ncn2[C@@H]1O[C@H](COP(=O)(O)OP(=O)(O)OP(=O)(O)O)[C@@H](O)[C@H]1O` here?
**A.** Its Relative activity is “inactive”.

**Q.** And the Relative activity [27]?
**A.** Its Relative activity is “inactive”.

**Q.** And the Relative activity [11]?
**A.** The Relative activity was “inactive”.

**Q.** And the Relative activity [4]?
**A.** The Relative activity was “inactive”.

**Q.** And the Relative activity [22]?
**A.** Its Relative activity is 5.8.

**Q.** What about the “K 0.5” value [7] of the same compound?
**A.** Its value is 19000 nM.

**Q.** What about the Relative activity [28] of the same compound?
**A.** The Relative activity was “Partially active”.

**Q.** With `C=CCCCCSc1nc(N)c2ncn(C3O[C@H](CO)[C@@H](O)[C@H]3O)c2n1` (stereo partly specified) as the compound, how does the Activity [29] read?
**A.** The Activity was “inactive”.

**Q.** For `Nc1nc(Cl)nc2c1ncn2[C@@H]1O[C@H](COP(=O)(O)OP(=O)(O)OP(=O)(O)O)[C@@H](O)[C@H]1O`, which Relative activity [1] is on record?
**A.** Its Relative activity is 7.2.

**Q.** And the Relative activity [20]?
**A.** The Relative activity was 5.8.

**Q.** What about the Relative activity [24] of the same compound?
**A.** Its Relative activity is “Active”.

**Q.** What about the Relative activity [4] of the same compound?
**A.** The Relative activity was “inactive”.

**Q.** What about the Relative activity [17] of the same compound?
**A.** The Relative activity was 6.2.

**Q.** And the Relative activity [9]?
**A.** Its Relative activity is “Active”.

**Q.** And the “K 0.5” value [7]?
**A.** The value was 72 nM.
